We go through one compound from ChEMBL document CHEMBL1125330, “N-substituted pyrazino[2,3-c][1,2,6]thiadiazine 2,2-dioxides. A new class of diuretics” (J Med Chem, 1992).

Series [1] is filed under the species Rattus norvegicus. The series is described as follows: Mean urinary output in rats (Control/Drug treatment value); value 24.0/36.5. The class given is ADME, organism-based, Urine. To be noted: in vivo. The essentials: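 Water-loaded male Sprague-Dawley rats (HC/CFY, 175-200 g), eight per group, deprived of food and water 18 h. Single oral gavage of 20-25 mg/kg (some 10 mg/kg) in 1% CMC/0.1% Tween 80, then distilled water 2.5 mL/100 g bw po. Cumulative urine over 6 h in metabolic cages; mean mL/6 h/kg bw vs vehicle group.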

Series [2] is filed under the species Rattus norvegicus. The series is described as follows: Mean sodium excretion in rats (Control/Drug treatment value); value 0.52/2.02. The class given is ADME, organism-based. The note with it: in vivo.

Regarding `CCc1nc2c(nc1C)C(N)=NS(=O)(=O)N2C`, the V in the series filed under Rattus norvegicus [1] came out at 1.5. In the series listed under Rattus norvegicus [2], this compound showed a Na of 3.9.
